Measurements reported in ChEMBL document CHEMBL5712076, “A TGFβ-PRMT5-MEP50 axis regulates cancer cell invasion through histone H3 and H4 arginine methylation coupled transcriptional activation and repression” (Oncogene, 2017).
The source made the active and inactive calls. The rule behind the calls is not given here.

Assays:
[1] = biological target: Protein arginine N-methyltransferase 5 (Homo sapiens) (UniProt O14744); assay: Inhibition of PRMT5 in TGFbeta1-stimulated human HS578T cells assessed as decrease in H4R3me2s protein expression at 500 nM for 4 days by immunoblot analysis; format: cell-based; settings: Hs-578T, time 4.0 day
How it was run: (§1)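 Immunoblots of A549 or HS578T cells given or not given 10 nM TGFβ1 for 2 days and 500 nM inhibitor for 4 days. Probes were histone methylarginine marks and EMT-related proteins.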

[2] = biological target: Protein arginine N-methyltransferase 5 (Homo sapiens) (UniProt O14744); assay: Inhibition of PRMT5 in TGFbeta1-stimulated human HS578T cells assessed as decrease in H3R2me2s protein expression at 500 nM for 4 days by immunoblot analysis; format: cell-based; settings: Hs-578T, time 4.0 day; how it was run: as §1
[3] = biological target: Protein arginine N-methyltransferase 5 (Homo sapiens) (UniProt O14744); assay: Inhibition of PRMT5 in TGFbeta1-stimulated human HS578T cells assessed as decrease in H3R2me1 protein expression at 500 nM for 4 days by immunoblot analysis; format: cell-based; settings: Hs-578T, time 4.0 day; how it was run: as §1
[4] = biological target: Protein arginine N-methyltransferase 5 (Homo sapiens) (UniProt O14744); assay: Inhibition of PRMT5 in TGFbeta1-stimulated human A549 cells assessed as increase in snail protein expression at 500 nM for 4 days by immunoblot analysis; format: cell-based; settings: time 4.0 day; how it was run: as §1
[5] = biological target: Protein arginine N-methyltransferase 5 (Homo sapiens) (UniProt O14744); assay: Inhibition of PRMT5 in TGFbeta1-stimulated human A549 cells assessed as increase in vimentin protein expression at 500 nM for 4 days by immunoblot analysis; format: cell-based; settings: time 4.0 day; how it was run: as §1
[6] = biological target: Protein arginine N-methyltransferase 5 (Homo sapiens) (UniProt O14744); assay: Inhibition of PRMT5 in TGFbeta1-stimulated human A549 cells assessed as decrease in decrease in E-cadherin protein expression at 500 nM for 4 days by immunoblot analysis; format: cell-based; settings: time 4.0 day; how it was run: as §1
[7] = biological target: Protein arginine N-methyltransferase 5 (Homo sapiens) (UniProt O14744); assay: Inhibition of PRMT5 in TGFbeta1-stimulated human A549 cells assessed as decrease in H4R3me2s protein expression at 500 nM for 4 days by immunoblot analysis; format: cell-based; settings: time 4.0 day; how it was run: as §1
[8] = biological target: Protein arginine N-methyltransferase 5 (Homo sapiens) (UniProt O14744); assay: Inhibition of PRMT5 in TGFbeta1-stimulated human A549 cells assessed as decrease in H3R2me2s protein expression at 500 nM for 4 days by immunoblot analysis; format: cell-based; settings: time 4.0 day; how it was run: as §1
[9] = biological target: Protein arginine N-methyltransferase 5 (Homo sapiens) (UniProt O14744); assay: Inhibition of PRMT5 in TGFbeta1-stimulated human A549 cells assessed as decrease in H3R2me1 protein expression at 500 nM for 4 days by immunoblot analysis; format: cell-based; settings: time 4.0 day; how it was run: as §1
[10] = tested on: A549; assay: Anticancer activity against human A549 cells assessed as decrease in cell invasion at 500 nM for 4 days by crystal violet staining based matrigel assay; format: functional; settings: time 4.0 day
How it was run: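 A549 cells were exposed to 500 nM for 0 or 4 days, then run in a Matrigel invasion assay through 8 μm porous polycarbonate membranes. Crystal violet-stained invaded cells on the underside were imaged by phase-contrast at 20X and quantified. Three independent experiments, mean ± S.E.M., one-way ANOVA.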

[11] = biological target: Protein arginine N-methyltransferase 5 (Homo sapiens) (UniProt O14744); assay: Inhibition of PRMT5 in human A549 cells assessed as decrease in SmD3 methylation at 0.01 to 5 uM for 4 days by immunoblot analysis; format: cell-based; settings: dose 0.01-5 µM, time 4.0 day
How it was run: (§2)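 A549 cells were exposed to 0, 10 nM, 100 nM, 500 nM, 1 μM or 5 μM for 4 days. Lysates were blotted for SYM10 (methylated SmD3) and GAPDH. Extracted histones were blotted for H4R3me2s and H3, with DB71 staining of the histones.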

[12] = biological target: Protein arginine N-methyltransferase 5 (Homo sapiens) (UniProt O14744); assay: Inhibition of PRMT5 in human A549 cells assessed as decrease in histone […] methylation at 0.01 to 5 uM for 4 days by immunoblot analysis; format: cell-based; settings: dose 0.01-5 µM, time 4.0 day; how it was run: as §2
[13] = tested on: A549; assay: Cytotoxicity against human A549 cells assessed as decrease in cell viability at 500 nM for 4 days by microscopic analysis; format: functional, cell-based; settings: time 4.0 day
[14] = tested on: IMR-90; assay: Cytotoxicity against human IMR-90 cells assessed as effect on cell viability at 500 nM for 4 days by microscopic analysis; format: toxicity, cell-based; settings: imr-90, 96 h, 0.5 µM, time 4 day
[15] = biological target: Protein arginine N-methyltransferase 5 (Homo sapiens) (UniProt O14744); assay: Inhibition of PRMT5 in human IMR-90 cells assessed as effect on SmD3 methylation for 4 days by immunoblot analysis; format: cell-based; settings: time 4.0 day
[16] = biological target: Protein arginine N-methyltransferase 5 (Homo sapiens) (UniProt O14744); assay: Inhibition of PRMT5 in human IMR-90 cells assessed as effect on histone […] methylation for 4 days by immunoblot analysis; format: cell-based; settings: time 4.0 day
[17] = tested on: A549; assay: Anticancer activity in human A549 cells assessed as TGFbeta1-induced cell morphology change for 4 days by microscopic analysis; format: functional, cell-based; settings: dose 500.0 nM, time 4.0 day
How it was run: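 A549 cells were given or not given 500 nM for 4 days and 10 nM TGFβ1 for 2 days. Cell morphology was imaged by microscopy, with inserts at higher magnification.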

[18] = tested on: A549; assay: Anticancer activity against human A549 cells assessed as decrease in TGFbeta1-induced cell invasion at 500 nM for 4 days by crystal violet staining based matrigel assay; format: functional; settings: time 4.0 day
How it was run: (§3)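 Matrigel invasion through 8 μm pores in A549, SK-MES-1 or HS578T cells, with or without 500 nM inhibitor for 4 days and with or without 10 nM TGFβ1 for 2 days. Invaded cells on the membrane underside were stained with crystal violet, imaged by phase-contrast at 20X and counted. Mean ± S.E.M. of three independent experiments; one-way ANOVA.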

[19] = tested on: NCI-H460; assay: Anticancer activity against human NCI-H460 cells assessed as decrease in TGFbeta1-induced cell invasion at 500 nM for 4 days by crystal violet staining based matrigel assay; format: functional; settings: time 4.0 day
[20] = tested on: SK-MES-1; assay: Anticancer activity against human SK-MES-1 cells assessed as decrease in TGFbeta1-induced cell invasion at 500 nM for 4 days by crystal violet staining based matrigel assay; format: functional; settings: time 4.0 day; how it was run: as §3
[21] = tested on: NCI-H1339; assay: Anticancer activity against human NCI-H1339 cells assessed as decrease in TGFbeta1-induced cell invasion at 500 nM for 4 days by crystal violet staining based matrigel assay; format: functional; settings: time 4.0 day
[22] = tested on: Hs-578T; assay: Anticancer activity against human Hs-578T cells assessed as decrease in TGFbeta1-induced cell invasion at 500 nM for 4 days by crystal violet staining based matrigel assay; format: functional; settings: time 4.0 day; how it was run: as §3
[23] = tested on: A549; assay: Anticancer activity against human A549 cells assessed as decrease in cell migration at 500 nM for 4 days by crystal violet staining based matrigel assay; format: functional; settings: time 4.0 day

Chain of Protein arginine N-methyltransferase 5 (Homo sapiens) (O14744 whole entry): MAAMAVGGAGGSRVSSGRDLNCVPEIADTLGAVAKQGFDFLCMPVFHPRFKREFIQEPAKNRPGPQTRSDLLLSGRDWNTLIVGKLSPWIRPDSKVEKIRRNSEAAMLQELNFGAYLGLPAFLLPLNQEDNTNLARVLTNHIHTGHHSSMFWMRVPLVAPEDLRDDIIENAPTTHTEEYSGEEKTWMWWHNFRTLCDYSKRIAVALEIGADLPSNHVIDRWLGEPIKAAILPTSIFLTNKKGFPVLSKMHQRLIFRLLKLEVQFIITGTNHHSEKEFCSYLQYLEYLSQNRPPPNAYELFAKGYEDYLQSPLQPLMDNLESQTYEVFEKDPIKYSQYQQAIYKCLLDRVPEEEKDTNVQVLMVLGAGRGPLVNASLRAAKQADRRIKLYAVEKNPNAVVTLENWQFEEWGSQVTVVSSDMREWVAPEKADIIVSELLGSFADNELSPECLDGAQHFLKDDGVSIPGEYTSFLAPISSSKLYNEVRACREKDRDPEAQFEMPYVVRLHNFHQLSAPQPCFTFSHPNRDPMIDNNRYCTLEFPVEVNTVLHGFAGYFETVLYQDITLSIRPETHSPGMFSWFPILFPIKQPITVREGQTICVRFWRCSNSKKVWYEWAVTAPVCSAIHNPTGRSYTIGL

inhibition [1]: Active
inhibition [2]: Active
inhibition [3]: Active
inhibition [4]: Active
inhibition [5]: Active
inhibition [6]: Active
inhibition [7]: Active
inhibition [8]: Active
inhibition [9]: Active
inhibition [11]: Active
inhibition [12]: Active
inhibition [15]: inactive
inhibition [16]: inactive
Compound: O=C(NC[C@H](O)CN1CCc2ccccc2C1)c1ccnc(NC2CCC2)c1
inhibition [10]: Active
inhibition [13]: Active
Activity [14]: Non-Toxic
Activity [17]: Active
inhibition [18]: Active
inhibition [19]: Active
inhibition [20]: Active
inhibition [21]: Active
inhibition [22]: Active
inhibition [23]: Active
